Test results taken from ChEMBL document CHEMBL2057139, “Synthesis, antimalarial activity and cytotoxicity of 10-aminoethylether derivatives of artemisinin” (Bioorg Med Chem, 2012).

How the values were obtained:
CHO = test: Cytotoxicity against CHO cells by MTT assay; type: cell-based, Cricetulus griseus; details: for Activity: chinese hamster, cho; for IC50: Cricetulus griseus, CHO
Plasmodium falciparum [1] = test: Antimalarial activity against asexual erythrocyte stage of chloroquine-sensitive Plasmodium falciparum D10 by parasite lactate dehydrogenase assay; type: functional, organism-based
Method in brief: (§1)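 Asexual erythrocyte-stage P. falciparum kept in continuous culture (modified Trager–Jensen). Growth was read by parasite lactate dehydrogenase assay. Stocks were 20 mg/ml in 100% DMSO, sonicated, and tested as suspension if not dissolved. Full dose–response started at 100 ng/ml, with 2-fold serial dilution in complete medium to 10 concentrations (lowest 0.2 ng/ml). Each strain was tested in triplicate on one occasion. IC50 is 50% parasite growth inhibition.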

Plasmodium falciparum [2] = test: Resistance index ratio of IC50 for asexual erythrocyte stage of chloroquine-resistant Plasmodium falciparum Dd2 to IC50 for asexual erythrocyte stage of chloroquine-sensitive Plasmodium falciparum D10; type: functional
Plasmodium falciparum [3] = test: Antimalarial activity against asexual erythrocyte stage of chloroquine-resistant Plasmodium falciparum Dd2 by parasite lactate dehydrogenase assay; type: functional, organism-based; method in brief: as §1

Row | Compound | Activity (CHO) | IC50 (Plasmodium falciparum [1]) | Ratio IC50 (Plasmodium falciparum [2]) | IC50 (Plasmodium falciparum [3]) | IC50 (CHO)
1 | C[C@H]1[C@@H](OCCNCCCn2ccnc2)O[C@@H]2O[C@@]3(C)CC[C@H]4[C@H](C)CC[C@@H]1[C@@]24OO3.O=C(O)C(=O)O | Non-toxic | 6.04 nM | 31.343 | 189 nM | –
2 | CC(C)CNCCO[C@H]1O[C@@H]2O[C@@]3(C)CC[C@H]4[C@H](C)CC[C@@H]([C@H]1C)[C@@]24OO3.O=C(O)C(=O)O | – | 4.01 nM | 13.68 | 54.9 nM | 72900 nM
3 | C[C@H]1[C@@H](OCCN(C)Cc2ccccc2)O[C@@H]2O[C@@]3(C)CC[C@H]4[C@H](C)CC[C@@H]1[C@@]24OO3.O=C(O)C(=O)O | – | 1.44 nM | 13.888 | 20.1 nM | 141000 nM
4 | C[C@H]1[C@@H](OCCNCCN2CCOCC2)O[C@@H]2O[C@@]3(C)CC[C@H]4[C@H](C)CC[C@@H]1[C@@]24OO3.O=C(O)C(=O)O | Non-toxic | 6.88 nM | 8.945 | 61.6 nM | –
5 | C[C@H]1[C@@H](OCCNCCN2CCCCC2)O[C@@H]2O[C@@]3(C)CC[C@H]4[C@H](C)CC[C@@H]1[C@@]24OO3.O=C(O)C(=O)O | Non-toxic | 6.72 nM | 9.932 | 66.7 nM | –
6 | C[C@H]1[C@@H](OCCN2CCCCC2)O[C@@H]2O[C@@]3(C)CC[C@H]4[C@H](C)CC[C@@H]1[C@@]24OO3.O=C(O)C(=O)O | Non-toxic | 3.31 nM | 9.695 | 32.1 nM | –
7 | CC[C@H]1CN2CCc3cc(OC)c(OC)cc3[C@@H]2C[C@@H]1C[C@H]1NCCc2cc(OC)c(OC)cc21 [EMETINE] | – | – | – | – | 19.8 nM
8 | C[C@H]1[C@@H](O)O[C@@H]2O[C@@]3(C)CC[C@H]4[C@H](C)CC[C@@H]1[C@@]24OO3 [ARTENIMOL] | – | 0.785 nM | 4.433 | 3.48 nM | –
9 | C[C@H]1[C@@H](OCCNCc2ccco2)O[C@@H]2O[C@@]3(C)CC[C@H]4[C@H](C)CC[C@@H]1[C@@]24OO3.O=C(O)C(=O)O | – | 2.41 nM | 8.858 | 21.4 nM | 79700 nM
10 | CC(C)N(CCNCCO[C@H]1O[C@@H]2O[C@@]3(C)CC[C@H]4[C@H](C)CC[C@@H]([C@H]1C)[C@@]24OO3)C(C)C.O=C(O)C(=O)O | Non-toxic | 1.83 nM | 26.24 | 48.1 nM | –
11 | C[C@H]1[C@H](OC(=O)CCC(=O)[O-])O[C@@H]2O[C@@]3(C)CC[C@H]4[C@H](C)CC[C@@H]1[C@@]24OO3.[Na+] [SODIUM ARESUNATE] | – | 0.933 nM | 27.719 | 25.9 nM | –
12 | C[C@H]1[C@@H](OCCN2CCNCC2)O[C@@H]2O[C@@]3(C)CC[C@H]4[C@H](C)CC[C@@H]1[C@@]24OO3.O=C(O)C(=O)O | Non-toxic | 1.8 nM | 28.318 | 50.9 nM | –
13 | C[C@H]1[C@@H](OCCN2CCOCC2)O[C@@H]2O[C@@]3(C)CC[C@H]4[C@H](C)CC[C@@H]1[C@@]24OO3.O=C(O)C(=O)O | Non-toxic | 4.64 nM | 3.483 | 16.2 nM | –
14 | C[C@H]1[C@@H](OCCNCCNc2ccccc2)O[C@@H]2O[C@@]3(C)CC[C@H]4[C@H](C)CC[C@@H]1[C@@]24OO3.O=C(O)C(=O)O | – | 2.61 nM | 21.086 | 55.1 nM | 47500 nM
